Source: ChEMBL document CHEMBL3763147, “Small Molecule Inhibitors of Ca(2+)-S100B Reveal Two Protein Conformations” (J Med Chem, 2016)
Active and inactive are the calls of the source. The calls are words filed in the database; no cut-off is given here.

Assays:
[1] = Growth inhibition of human WM115 cells expressing high levels of S100-B by SYBR Green based fluorescence method; assay type: functional, cell-based; settings: WM-115
[2] = target: T1, Protein S100-B (Rattus norvegicus) (UniProt P04631); assay: Displacement of TAMRA-TRTK12 from recombinant rat calcium loaded S100-B at <1 mM by fluorescence polarization competition assay
T1 sequence (whole entry): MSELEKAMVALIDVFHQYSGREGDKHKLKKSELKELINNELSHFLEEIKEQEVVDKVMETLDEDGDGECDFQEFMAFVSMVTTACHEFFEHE

[3] = Growth inhibition of human WM115 cells expressing low levels of S100-B by SYBR Green based fluorescence method; assay type: functional, cell-based; settings: WM-115
Protein S100-B [4] = target: T2, Protein S100-B (Rattus norvegicus, UniProt P04631); assay: Displacement of TAMRA-TRTK12 from recombinant rat calcium loaded S100-B by fluorescence polarization competition assay
T2 sequence (P04631 whole entry): T1 sequence (whole entry)

Protein S100-B [5] = target: T2, Protein S100-B; assay: Displacement of TAMRA-TRTK12 from recombinant rat calcium loaded S100-B by […] analysis
Protein S100-B [6] = target: T2, Protein S100-B; assay: Binding affinity to recombinant rat calcium loaded S100-B by fluorescence spectrophotometric analysis
Outline: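 Competition fluorescence polarization against 10 nM TAMRA-labelled TRTK12 peptide (CapZ residues 265–276) with 1 µM Ca2+-loaded rat S100B. Buffer: 50 mM HEPES pH 7.2, 100 mM KCl, 15 mM NaCl, 10 mM CaCl2, 0.01% Triton X-100, 0.5% DMSO. Compounds titrated from the highest concentration possible. Read at room temperature (ex 544/em 590 nm). KD calculated from the IC50 using the Nikolovska-Coleska equation.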

Protein S100-B [7] = target: T2, Protein S100-B; assay: Binding affinity to recombinant rat calcium loaded S100-B by isothermal titration calorimetry

Structure (SMILES) | EC50 [1] [µM] | Activity [2] | EC50 [3] [µM] | IC50 (Protein S100-B [4]) [µM] | Kd (Protein S100-B [5]) [µM] | Kd (Protein S100-B [6]) [µM] | Kd (Protein S100-B [7]) [µM]
c1cc(C2=NCCCCN2)ccc1OCCCCCCCCOc1ccc(C2=NCCCCN2)cc1 | 5.4 | inactive | 4.8 |  |  |  | 
CNC(=O)NC(=N)c1ccc(OCCCCCCCOc2ccc(C(=N)NC(=O)NC)cc2)cc1 | 131 |  | 146 | 982 | 89.5 |  | 
N=C(N)c1ccc(OCCCCCCCCOc2ccc(C(=N)N)cc2)cc1 | 245 |  | 234 |  |  |  | 
N=C(N)c1ccc(OCCCCCCCOc2ccc(C(=N)N)cc2)cc1 [HEPTAMIDINE] | 11.5 |  | 25.6 |  |  |  | 
c1cc(C2=NCCN2)ccc1OCCCCCCOc1ccc(C2=NCCN2)cc1 | 52 | inactive | 34.5 |  |  |  | 
c1cc(C2=NCCN2)ccc1OCCCCCCCCOc1ccc(C2=NCCN2)cc1 | 21.8 | inactive | 24.3 |  |  |  | 
c1cc(C2=NCCCCN2)ccc1OCCCCCCOc1ccc(C2=NCCCCN2)cc1 | 264 | inactive | 301 |  |  |  | 
N=C(N)c1ccc(OCCCCCOc2ccc(C(=N)N)cc2)cc1 [PENTAMIDINE] | 16.3 |  | 16.7 |  |  | 44 | 50
c1cc(C2=NCCCN2)ccc1OCCCCCOc1ccc(C2=NCCCN2)cc1 | 203 | inactive | 284 |  |  |  | 
N=C(N)c1ccc(Oc2ccc(-c3cc4ccc(C(=N)N)cc4[nH]3)cc2)cc1 | < 1 |  | < 1 | 66.6 | 6 |  | 
N=C(NC(=O)Nc1ccccc1)c1ccc(OCCCCCCCOc2ccc(C(=N)NC(=O)Nc3ccccc3)cc2)cc1 | 0.4 |  | 0.5 |  |  |  | 
c1cc(C2=NCCCN2)ccc1OCCCCCCOc1ccc(C2=NCCCN2)cc1 | 44.1 | inactive | 42.7 |  |  |  | 
CCCN(CCCOc1ccc(C(=N)N)cc1)CCCOc1ccc(C(=N)N)cc1 | 864 |  | 500 |  |  |  | 
N=C(NCCCCCN)c1ccc(OCCCCCOc2ccc(C(=N)NCCCCCN)cc2)cc1 |  |  |  | 51.1 | 4.6 |  | 
c1cc(C2=NCCCCN2)ccc1OCCCCCOc1ccc(C2=NCCCCN2)cc1 | 20 | inactive | 19 |  |  |  | 
N=C(NCCCCCCCN)c1ccc(OCCCCCCCOc2ccc(C(=N)NCCCCCCCN)cc2)cc1 | 24.3 |  | 25.4 | 6.7 | 0.5 |  | 
N=C(N)c1ccc(OCCCN(CCCOc2ccc(C(=N)N)cc2)Cc2ccccc2)cc1 | 51.8 |  | 41 |  |  |  | 
c1cc(C2=NCCN2)ccc1OCCCCCCCOc1ccc(C2=NCCN2)cc1 | 32.2 | inactive | 21.2 |  | 203 |  | 
c1cc(C2=NCCCCN2)ccc1OCCCCCCCOc1ccc(C2=NCCCCN2)cc1 | 7.8 | inactive | 9.2 |  |  |  | 
c1cc(C2=NCCN2)ccc1OCCCCCOc1ccc(C2=NCCN2)cc1 | 56.2 | inactive | 38.9 |  |  |  | 
c1cc(C2=NCCCN2)ccc1OCCCCCCCCOc1ccc(C2=NCCCN2)cc1 | 24.8 | inactive | 37.9 |  |  |  | 
N=C(NCCCCCCCN)c1ccc(OCCCCCCCCOc2ccc(C(=N)NCCCCCCCN)cc2)cc1 | 46.3 |  | 45.8 | 18.3 | 1.6 |  | 
c1cc(C2=NCCCN2)ccc1OCCCCCCCOc1ccc(C2=NCCCN2)cc1 | 612 | inactive | 289 |  |  |  | 
